Consider 22 compounds from ChEMBL document CHEMBL1132447, “Structure-activity relationships and molecular modeling analysis of flavonoids binding to the benzodiazepine site of the rat brain GABA(A) receptor complex” (J Med Chem, 1999).

Assay [1] addresses GABA-A receptor; anion channel. Briefly: In vitro affinity against Benzodiazepine receptor binding to rat cortical membranes (using [3H]- flumazenil as radioligand). A digest of the protocol: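 Male Wistar rat (~200 g) cerebral cortex membranes, washed in Tris-citrate 50 mM pH 7.1, 2 mg original tissue/mL. Filtered, then scintillation counting. Duplicates.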
In assay [2] the target is GABA-A receptor; anion channel (Rattus norvegicus) (UniProt O09028+P15431+P18506+P18508+P19969+P20236+P23574+P23576+P28471+P28473+P30191+P62813+P63079+P63138+Q91ZM7+Q9ES14). Briefly: Ratio of Ki value without GABA and Ki value in the presence of GABA. The assay is classed as protein-complex assay.

pKi: −log10 of the molar value. Bounds are passed on as bounds.

By pKi is commonly meant the negative decadic logarithm of the Ki, by convention in mol/L. High values mean a small Ki, low ones a large Ki. As for `Cc1ccc2oc(-c3ccccc3)cc(=O)c2c1` [6-METHYLFLAVONE], the pKi in assay [1] was 6.90. The GABA ratio in assay [2] was 0.98.

For the compound `Cc1ccc2oc(-c3cccc([N+](=O)[O-])c3)cc(=O)c2c1[N+](=O)[O-]`, in assay [1], the pKi was 8.72. For the same compound, the GABA ratio in assay [2] was 1.41.

Compound `Cc1cccc(-c2cc(=O)c3cc(C)ccc3o2)c1` showed a negative-log Ki (pKi) in assay [1] of 7.54. The GABA ratio in assay [2] stood at 1.63.

`O=c1cc(-c2ccccc2)oc2ccc(Br)cc12` [6-BROMOFLAVONE]: in assay [1], the pKi is 7.15. Moreover, the GABA ratio in assay [2] stood at 1.8.

As for `O=c1cc(-c2cccc([N+](=O)[O-])c2)oc2ccc([N+](=O)[O-])cc12`, the GABA ratio in assay [2] turned out to be 1.3.

Compound `COc1ccc2oc(-c3ccccc3)cc(=O)c2c1` [6-METHOXYFLAVONE] had a pKi in assay [1] of 6.24. Moreover, the GABA ratio in assay [2] is 1.51.

With `CCc1c(C(=O)OC)ncc2[nH]c3cc(OC)c(OC)cc3c12`, the negative-log Ki (pKi) in assay [1] is 8.12. Also, in assay [2], the GABA ratio is 0.57.

`O=c1cc(-c2ccc(O)cc2)oc2cc(O)cc(O)c12` [APIGENIN]: the negative logarithm of the Ki (pKi) in assay [1] was 6.11. The GABA ratio in assay [2] is 1.03.

Take `Cc1ccc2oc(-c3ccccc3[N+](=O)[O-])cc(=O)c2c1`: in assay [1], the pKi is 6.00. The GABA ratio in assay [2] turned out to be 1.49.

As to `Cc1ccc2oc(-c3cccc([N+](=O)[O-])c3)cc(=O)c2c1`, the pKi in assay [1] was 8.25. In assay [2], the GABA ratio came to 0.72.

Turning to `Cc1ccc2sc(-c3ccccc3)cc(=O)c2c1`, the pKi in assay [1] was 6.51. For the same compound, the GABA ratio in assay [2] amounted to 1.35.

On to `O=c1cc(-c2cccc([N+](=O)[O-])c2)oc2ccc(Br)cc12`, for which the GABA ratio in assay [2] is 1.4.

The compound `Cc1ccc2sc(-c3cccc([N+](=O)[O-])c3)cc(=O)c2c1` had a pKi in assay [1] of 7.48. Besides, the GABA ratio in assay [2] was 1.51.

For the compound `O=c1cc(-c2ccccc2)oc2cc(O)cc(O)c12` [CHRYSIN], the negative-log Ki (pKi) in assay [1] was 6.04. Also, the GABA ratio in assay [2] worked out at 0.9.

In assay [1], `Cc1ccc2oc(-c3ccc([N+](=O)[O-])cc3)cc(=O)c2c1` had a negative-log Ki (pKi) of 5.14.

In the case of `O=c1cc(-c2ccccc2)oc2cc(O)ccc12` [7-HYDROXYFLAVONE], the pKi in assay [1] was 5.38. Also, the GABA ratio in assay [2] worked out at 1.14.

For the compound `O=c1cc(-c2ccccc2)oc2cccc(O)c12` [5-HYDROXYFLAVONE], in assay [1], the pKi was 5.72. In assay [2], the GABA ratio is 1.03.

In turn, `O=c1cc(-c2ccccc2)oc2ccccc12` [FLAVONE] showed a pKi in assay [1] of 5.38. Moreover, the GABA ratio in assay [2] was found to be 1.05.

Turning to `O=c1cc(-c2ccc([N+](=O)[O-])cc2)oc2ccc([N+](=O)[O-])cc12`, the pKi in assay [1] was 4.77.

In the case of `O=c1c(Br)c(-c2ccccc2)oc2ccccc12`, the pKi in assay [1] was under 4.12.

Compound `O=c1cc(-c2ccccc2)oc2ccc3ccccc3c12` [BETA-NAPHTHOFLAVONE] had a pKi in assay [1] of 5.83. For the same compound, the GABA ratio in assay [2] turned out to be 1.28.

Consider `O=c1cc(-c2ccccc2)oc2ccc(O)cc12` [6-HYDROXYFLAVONE], for which the negative logarithm of the Ki (pKi) in assay [1] is 6.40. Besides, the GABA ratio in assay [2] was found to be 1.06.
